Molecules are shown by their SMILES. The source made the active and inactive calls.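 The calls were made as follows, unless noted: active = GFP response above 150% of the DMSO level; inconclusive = fewer than 70 events counted for a yeast strain; inactive = the rest.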

The nature of assay [1]: RPL19A-GFP modulators, yeast TOR pathway, confirmation, cell-based, S. cerevisiae, flow cytometry, cherry picks, mother/daughter gates (AID 2270;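 active = GFP response below 50% of the DMSO control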). The note with it: S. cerevisiae RPL19A-GFP strain, 3 h, at 10 µM, stronger effect = lower value, 100 = same GFP as DMSO wells.
A short description of assay [2]: LAP4-GFP expression modulators in yeast, confirmation, cell-based, cherry picks, flow cytometry, mother/daughter gates (AID 2271;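 active = GFP response above 150% of the DMSO control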;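 also: ratio of sample to DMSO plate mean so 100% equals DMSO level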). Particulars: S. cerevisiae LAP4-GFP strain, 3 h, at 10 µM, stronger effect = higher value, 100 means same as DMSO control. In a few lines:
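System: Alexa 633-stained baker's yeast GFP-fusion strain / Medium: synthetic complete (SC) yeast growth medium / Doses: compound at 10 µM, single point / Times: 3 h treatment at 30 °C with rotation / Detection: HT flow cytometry, GFP fluorescence channel / Benchmarks: DMSO-only negative wells, rapamycin 400 ng/mL positive wells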
Background: In flow cytometry, cells or beads pass a laser one at a time.

Assay [3] can be described thus: modulators of MEP2-GFP levels in yeast, confirmation, S. cerevisiae, flow cytometry GFP, cherry picks (AID 2272;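 active = GFP response above 150% of the DMSO control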;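 also: ratio of well signal to plate DMSO mean so 100% equals DMSO level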). The note with it: S. cerevisiae MEP2-GFP strain, 3 h, at 10 µM, stronger effect = higher value.
Assay [4] in a line: AGP1-GFP expression modulators, hit retest, confirmation, cell-based, flow cytometry, S. cerevisiae, cherry picks (AID 2273).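 Also: median GFP channel fluorescence over the whole cell population gate.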 The note with it: S. cerevisiae AGP1-GFP strain, 3 h, at 10 µM.
Assay [5] is described as follows: modulators of CIT2-GFP expression in yeast, confirmation, S. cerevisiae, GFP fusion, cherry picks, mother/daughter gates (AID 2274). Particulars: S. cerevisiae CIT2-GFP strain, flow cytometry, 3 h, at 10 µM, stronger effect = higher value.
[6] abbreviates: measured here: daughter cell gate.
Setting [7] is: measured here: mother cell gate.
Setting [8] is: measured here: daughter cell gate response.
[9] abbreviates: measured here: mother cell gate response.

With `COc1ccccc1OCCCc1c(C)n[nH]c1C`, the GFP response vs DMSO in assay [1] was 119% (inactive); in assay [1] (setting [6]) it was 89.8%; in assay [1] (setting [7]), 115%; in assay [3] it was 130% (inactive). The GFP response relative to DMSO in assay [2] was 207% (active); in assay [2] (setting [8]) it was 104%; in assay [2] (setting [9]) it was 205%. In addition, the GFP response, % of DMSO is 76.6% (inactive) in assay [4], 114% (inactive) in assay [5], 101% in assay [5] (setting [6]) and 101% in assay [5] (setting [7]).
Consider `Cc1ccc(C2=NN(S(C)(=O)=O)C(c3ccc4c(c3)OCO4)C2)cc1` (stereo not drawn), for which the GFP response vs DMSO was 101% (inactive) in assay [1], 99.6% in assay [1] (setting [6]), 102% in assay [1] (setting [7]) and 141% (inactive) in assay [3]. In addition, the GFP response relative to DMSO is 116% (inactive) in assay [2], 115% in assay [2] (setting [8]) and 115% in assay [2] (setting [9]). The GFP response, % of DMSO in assay [4] is 103% (inactive); in assay [5], 129% (inactive); in assay [5] (setting [6]), 130%; in assay [5] (setting [7]), 119%.
Consider `CC(C)(C)NC(=O)c1ccccc1-c1nc(-c2ccccc2Cl)no1`, for which the GFP response vs DMSO in assay [1] was 94.8% (inactive); in assay [1] (setting [6]) it was 95.9%; in assay [1] (setting [7]) it was 93.2%; in assay [3], 107% (inactive). Moreover, the GFP response relative to DMSO in assay [2] was 99.5% (inactive); in assay [2] (setting [8]) it was 99.1%; in assay [2] (setting [9]), 99.4%. The GFP response, % of DMSO in assay [4] is 97.3% (inactive); in assay [5], 93% (inactive); in assay [5] (setting [6]), 92%; in assay [5] (setting [7]) it was 93.2%.
`O=C(/C(=C/c1ccccc1)n1cncn1)c1ccc(Cl)cc1Cl`: the GFP response vs DMSO in assay [1] is 96% (inactive); in assay [1] (setting [6]), 92.7%; in assay [1] (setting [7]) it was 93.5%; in assay [3] it was 98.8% (inactive). The GFP response relative to DMSO is 149% (inactive) in assay [2], 125% in assay [2] (setting [8]) and 162% in assay [2] (setting [9]). In addition, the GFP response, % of DMSO is 106% (inactive) in assay [4], 86% (inactive) in assay [5], 85.7% in assay [5] (setting [6]) and 79.8% in assay [5] (setting [7]).
With `Cc1cc(O)c(C(=O)/C=C/c2ccccc2Br)c(=O)o1`, the GFP response vs DMSO in assay [1] is 90.3% (inactive); in assay [1] (setting [6]) it was 95.9%; in assay [1] (setting [7]) it was 87.7%; in assay [3], 97.8% (inactive). Besides, the values for the GFP response relative to DMSO in assay [2], in assay [2] (setting [8]) and in assay [2] (setting [9]) were 140% (inactive), 137% and 144%, respectively. Besides, the GFP response, % of DMSO in assay [4] was 102% (inactive); in assay [5], 95.2% (inactive); in assay [5] (setting [6]), 98.1%; in assay [5] (setting [7]), 93.4%.
`Oc1c(CN2CCCCC2)cc(Br)c2cccnc12`: the GFP response vs DMSO in assay [1] was 106% (inactive); in assay [1] (setting [6]), 103%; in assay [1] (setting [7]), 105%; in assay [3], 118% (inactive). Further, the GFP response relative to DMSO is 208% (active) in assay [2], 181% in assay [2] (setting [8]) and 208% in assay [2] (setting [9]). Moreover, the GFP response, % of DMSO in assay [4] is 96.7% (inactive); in assay [5], 102% (inactive); in assay [5] (setting [6]), 104%; in assay [5] (setting [7]), 91%.
On to `CCN(CC)C(=O)c1ccc(-c2cccs2)s1`, for which the GFP response vs DMSO was 95.4% (inactive) in assay [1], 94.6% in assay [1] (setting [6]), 96.4% in assay [1] (setting [7]) and 94.1% (inactive) in assay [3]. In addition, the GFP response relative to DMSO was 107% (inactive) in assay [2], 106% in assay [2] (setting [8]) and 108% in assay [2] (setting [9]). Besides, the GFP response, % of DMSO is 99.9% (inactive) in assay [4], 98.3% (inactive) in assay [5], 97.2% in assay [5] (setting [6]) and 97.3% in assay [5] (setting [7]).
For the compound `CCOc1cc(/C=C2\N=C(C)OC2=O)cc(Br)c1OCC(=O)OC`, the GFP response vs DMSO in assay [1] is 98.2% (inactive); in assay [1] (setting [6]), 100%; in assay [1] (setting [7]), 96.9%; in assay [3] it was 102% (inactive). Further, the figures for the GFP response relative to DMSO in assay [2], in assay [2] (setting [8]) and in assay [2] (setting [9]) were 133% (inactive), 128% and 134%, respectively. For the same compound, the GFP response, % of DMSO in assay [4] was 94% (inactive); in assay [5], 99.3% (inactive); in assay [5] (setting [6]) it was 102%; in assay [5] (setting [7]) it was 94.5%.

For the origin of these results see PubChem BioAssay.
